From ChEMBL document CHEMBL4513216, “Probing the Open Global Health Chemical Diversity Library for Multistage-Active Starting Points for Next-Generation Antimalarials” (ACS Infect Dis, 2020)

Assay: Toxicity liver stage against HepG2, at 10uM
Format: cell-based
Parameters: test concentration 10 uM, cell line HepG2-A16-CD81EGFP
Details: human, HepG2-A16-CD81EGFP cells; read-out: INHIBITION
Outline: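 Uninfected HepG2-A16-CD81EGFP cells, 3 × 10^3 per well, 1536-well, plated on prespotted compound at 10 μM final, parasite-free screening media added to match infected plates; puromycin 10 μM positive, DMSO 0.5% negative; run in parallel with 48 h PbLuc assay at 37 °C, 5% CO2; viability by CellTiter-Glo luminescence, normalized to controls.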

| Compound | cytotoxicity at 10 µM |
| --- | --- |
| CN1CCC2(CCN(c3ncc(F)cn3)CC2)C1=O | 0.411% |
| CCCC(C#N)NC(=O)CCCOc1cccc(F)c1 (stereo unspecified) | -44.1% |
| O=C(c1ccnnc1)N1C[C@@H]2C[C@@H](c3nc(C4CC4)cs3)O[C@@H]2C1 | -124% |
| CCC(=O)Nc1c(C)nn(COc2cccc(F)c2)c1C | 7.77% |
| CCN1CCN(c2ncc(-c3cc(C)no3)c(-c3ccc(C)s3)n2)CC1 | 2.44% |
| O=C(c1cnn2c1OCCC2)N1CCC(Cc2ccccc2)CC1 | 0.524% |
| O=C(Nc1cnn(Cc2ccc(F)cc2Cl)c1)C1CC1 | -4.83% |
| c1ccc(N2CCCC3(CCN(Cc4nccs4)C3)C2)nc1 (stereo unspecified) | 6.94% |
| CC(C)OCCCNC(=O)CSc1nnc(OC(C)C)s1 | -5.89% |
| CC(=O)N1[C@H](CN(C)C)C[C@@H]2CN(C(=O)c3cccn3C)CC[C@@H]21 | 2.53% |
| Cc1cnc(CN(C)C2CCN(CCc3cnn(C)c3)C2)o1 (stereo unspecified) | 5.44% |
| Cc1cc2[nH]c(CN3CCOC(C(F)(F)F)C3)cc(=O)n2n1 (stereo unspecified) | -21.2% |
| O=C(Cn1cnnn1)Nc1ccc(F)cc1OCC1CC1 | 5.38% |
| Cc1cc2nc(SCC(=O)N3CCCC3)n(C(C)C)c(=O)c2[nH]1 | -7.53% |
| c1cc(-c2cn[nH]c2)ccc1CN1CCCCC1 | 1.58% |
| CC(C)c1n[nH]c(C2CN(Cc3nnc(C4CC4)o3)CCO2)n1 (stereo unspecified) | -10.1% |
| COC[C@H]1CCC[C@H]1Nc1ncnc2c1CCNCC2 | -11.2% |
| Cc1nn(C)c(C)c1C1CCCN1CCCC#N (stereo unspecified) | -0.699% |
| O=C(NCc1ccco1)[C@H]1C[C@@H]2CCN(c3ncccn3)C[C@H]2O1 | 7.1% |
| NC(=O)c1cccc(-c2cnc(C3CCCNC3)cn2)c1 (stereo unspecified) | -0.055% |
| Cc1nnc(CSCc2ccc(OCC(F)(F)F)nc2)o1 | 2.49% |

| Compound | cytotoxicity at 10 µM |
| --- | --- |
| CC(C)NC(=O)c1cc2c(c3ccccc3n2C)n1C(=O)N(C)C | -79.4% |
| COCCNC(=O)CCc1c(C)nn(-c2nc(C)c(C)c(=O)[nH]2)c1C | 11.1% |
| Cc1ccc(N2CC[C@@H]3O[C@@H](c4ccncn4)C[C@H]3C2)nn1 | 10.8% |
| COC(=O)COn1c(SCC(=O)OC)nc2ccccc2c1=O | -8.38% |
| Cc1cnn(CC2CCCN2C(=O)c2ccc(-n3cccn3)nc2)c1 (stereo unspecified) | -15.7% |
| CN(C)CCO[C@@H]1CC[C@H]2[C@H]1OCCN2C(=O)c1ccc(F)cc1 | -7.1% |
| CCNC(=O)[C@@H]1C[C@H](NC(=O)Cn2ccnc2)CN1Cc1ccsc1 | 5.89% |
| CN(CC(=O)N(C)C)Cc1ccc(C#N)cc1F | 6.56% |
| O=S(=O)(Cc1ccccc1)CC(O)Cn1cccn1 (stereo unspecified) | 3.4% |
| N#CC1(C(=O)N2CCN(Cc3cscn3)CC2)CCCC1 | -8.08% |
| COCCN1CCC2(CCC1=O)CN(C1CCOCC1)CCN2C (stereo unspecified) | 0.0227% |
| Cc1cnc(N2CCC3(CC2)CN(c2ccsc2)C(=O)CO3)nc1 | 7.34% |
| O=C1CN(CCCNC(=O)Nc2cccc(Cl)c2F)CCN1 | 15.2% |
| COc1ccccc1Oc1ncccc1CNC(=O)CN1CCCC1=O | -4.72% |
| COCCC1(C(=O)O)CCCN(c2cc(C)c3ccccc3n2)C1 (stereo unspecified) | -38.7% |
| CCN(CC)CCN(C)c1nc(-c2ccc(Cl)cc2)nc2c1CNC2 | 1.78% |
| CC(C)CN1C(=O)C2(CCN(Cc3nccs3)C2)c2ccccc21 (stereo unspecified) | 0.371% |
| CNS(=O)(=O)c1csc(C(=O)N(C)Cc2sccc2C)c1 | 16.4% |
| CC(C)NC(=O)[C@H]1C[C@@H]2[C@@H](C1)OCCN2Cc1ccccn1 | 6.62% |
| CC(C)c1ocnc1C(=O)NC1(c2cccc(F)c2)CCOCC1 | 6.81% |
| Cc1cnn(CC(=O)N(CC2CN(C)CCO2)c2nccs2)c1 (stereo unspecified) | 1.79% |

| Compound | cytotoxicity at 10 µM |
| --- | --- |
| O=C(C1CCCO1)N1CCC2(CC1)CNCCO2 (stereo unspecified) | -7.06% |
| CCNc1nc2c(s1)C(=O)CN(C(=O)NCc1ccccc1)C2 | 59.1% |
| Cc1nc2n(n1)CC(NCC(=O)Nc1cc(C)on1)CC2 (stereo unspecified) | -12.8% |
| O=C(c1cc[nH]n1)N1CCC(Nc2cccnn2)CC1 | -0.529% |
| Cc1cc(C(F)(F)F)cc(N2C[C@@H](CN(C)CCO)[C@@H](CO)C2)n1 | -14.4% |
| c1c(CN2CCOCC2)nc2n1CCN(CC1CC1)C2 | 2.73% |
| Cc1cccc(CN2CCc3c(nc(N4CCCCC4C)[nH]c3=O)C2)n1 (stereo unspecified) | -0.336% |
| CCN1CCn2c(-c3cccc(F)c3)cnc2C12CCN(C(C)=O)CC2 | -1.09% |
| CC(=O)N1CCn2c(-c3cccc(F)c3)cnc2C12CCNCC2 | 4.98% |
| CCC(CN1CCCC1)NC(=O)Cc1c(C)[nH]c2cc(C)cc(C)c12 (stereo unspecified) | 2.73% |
| O=C(c1cccs1)N1CCCn2cnc(COCC3CC3)c2C1 | -81.3% |
| Cc1cccc(OCCNC(=O)CN2CCCC2Cn2cncn2)c1 (stereo unspecified) | -4.03% |
| CN(C)CC1CSCCCN1C(=O)c1ccc(-c2ccccc2)cc1 (stereo unspecified) | 4.54% |
| CC(=O)N1CCC2(CC1)c1ncc(-c3ccccc3)n1CCN2C(C)=O | 10.5% |
| O=C(Nc1ccc(Cl)cn1)C1CCCN(Cc2ccccn2)C1 (stereo unspecified) | -10.5% |
| Cc1ccc(-n2nnc(C(=O)NCC3(CO)CC3)c2C2CC2)cc1 | -4.43% |
| Cc1ccc(S(=O)(=O)NC2CNC(=O)C2)cc1C (stereo unspecified) | -21.1% |
| CC1CN(C)CCN1C(=O)c1ccn(-c2ccccc2)n1 (stereo unspecified) | 0.533% |
| Cc1ccnc(OC[C@]23COC[C@H]2CN(C(=O)C2=CCCCC2)C3)n1 | 0.325% |
| CCOc1c(CNCCCn2ccnc2)cc(Cl)cc1OC | -3.88% |
| CN1CCOCC12CCN(Cc1ccoc1)CC2 | 2.93% |

| Compound | cytotoxicity at 10 µM |
| --- | --- |
| O=C1CC(c2cccc(O)c2)c2c(c(C(=O)O)cn2-c2ccccc2)N1 (stereo unspecified) | 1% |
| Cc1ccc(C)c2c(O)cc(CNCc3ccc(S(N)(=O)=O)cc3)nc12 | -9.06% |
| COc1cccc(NC(=O)NCC(C)(O)CCSC)c1OC (stereo unspecified) | 0.253% |
| Cc1cc(C(N)=O)nc(C2(C)CCCN2Cc2cnn(C)c2)n1 (stereo unspecified) | -23.6% |
| CC(C)N1CCCC(CN(C)c2ccc(Cn3ccnc3)cn2)C1 (stereo unspecified) | -127% |
| COc1ccnc(N2CCC(=O)N(CC3CC3)C(C(C)C)C2)n1 (stereo unspecified) | 1.73% |
| CC(C)N1CCC(CC(=O)NC(C(=O)O)c2cc(F)ccc2F)CC1 (stereo unspecified) | 1.18% |
| Cc1nc(C)n(CC2CCCN2CC(=O)Nc2ccncc2)n1 (stereo unspecified) | -1.73% |
| Cc1nsc(C(=O)NCCc2ccc(S(N)(=O)=O)cc2)n1 | 7.11% |
| NC(=O)N1Cc2nccn2CC(Cn2ncccc2=O)C1 (stereo unspecified) | 3.19% |
| COCC1CC2(CCN(CC3CC3)CC2)CN1Cc1ccccn1 (stereo unspecified) | -97.4% |
| CCc1nc(CN2CCCN(CC(=O)N3CCOCC3)CC2)no1 | -10.2% |
| CC(C)n1cnnc1CN(C)C(=O)Cn1ccc2ccccc2c1=O | 3.1% |
| COCCCC1CCCCN1Cc1cnn(C)c1C1CC1 (stereo unspecified) | -2.52% |
| Cc1nccn1[C@@H]1CC[C@@H](NC(=O)Cn2c(C)nc3ccccc32)[C@H]1O | 2.41% |
| Cc1ncsc1CCN(C)Cc1cc2n(n1)CCN(Cc1ccco1)C2 | -4.93% |
| COCCCN1C(=O)CC[C@H]2CN(c3ccc(C(N)=O)cn3)CC[C@H]21 | 5.03% |
| CCN(CC(=O)NC(C)(C)C)Cc1cccc2c1OCCO2 | -18.7% |
